{"source": "paper PMC11406440", "about": "(Food and chemical toxicology : an international journal …, 2024)", "key": {"ear pinna cells": {"system": "ear pinna cells", "experiment": "Skin", "assay_type": "in vivo, B6C3F1 mice", "details": "28 days; for Skin CD4+ frequency / Skin CD4+ number / Skin CD8+ frequency / Skin CD8+ number / Skin CD11b + DCs frequency / Skin CD11b + DCs number / Skin CD11b- DCs frequency / Skin CD11b- DCs number / Skin CD45+ frequency / Skin CD45+ number / Skin Cellularity / Skin Eosinophils frequency / Skin Eosinophils number / Skin NK frequency / Skin NK number / Skin Neutrophils frequency / Skin Neutrophils number: mean ± SE", "in_short": "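Female B6C3F1 mice (5/group) received 25 μl/ear of acetone vehicle or 1.25, 2.5 or 5% w/v test compound on the dorsal surface of each ear, once daily for 28 days. They were euthanized about 24 h later. Single-cell suspensions were made from both auricular dLNs, half a spleen or one ear pinna. Cells were Fc-blocked (anti-CD16/32), stained with surface antibody cocktails and acquired on an LSR II, with FMO gating controls.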"}, "NK cell function": {"system": "NK cell function", "experiment": "NK assay", "assay_type": "in vivo, mice", "details": "any effector to target ratios"}}, "data": [{"molecule": "O=S(=O)(O)C(F)(F)C(F)(F)C(F)(F)C(F)(F)C(F)(F)C(F)(F)F", "note": "[PFHxS, Perfluorohexane sulfonic acid]", "values": [{"measurement": "Skin CD4+ frequency", "setting": "ear pinna cells; 1.25% PFHxS", "value": "2.64 ± 0.25", "unit": "%"}, {"measurement": "Skin CD4+ number", "setting": "ear pinna cells; 1.25% PFHxS", "value": "2.31 ± 0.36 x 10^3"}, {"measurement": "Skin CD8+ frequency", "setting": "ear pinna cells; 1.25% PFHxS", "value": "0.36 ± 0.05", "unit": "%"}, {"measurement": "Skin CD8+ number", "setting": "ear pinna cells; 1.25% PFHxS", "value": "3.21 ± 0.60 x 10^2"}, {"measurement": "Skin CD11b + DCs frequency", "setting": "ear pinna cells; 1.25% PFHxS", "value": "0.64 ± 0.03", "unit": "%"}, {"measurement": "Skin CD11b + DCs number", "setting": "ear pinna cells; 1.25% PFHxS", "value": "5.17 ± 0.30 x 10^2"}, {"measurement": "Skin CD11b- DCs frequency", "setting": "ear pinna cells; 1.25% PFHxS", "value": "1.43 ± 0.18", "unit": "%"}, {"measurement": "Skin CD11b- DCs number", "setting": "ear pinna cells; 1.25% PFHxS", "value": "12.30 ± 1.74 x 10^2"}, {"measurement": "Skin CD45+ frequency", "setting": "ear pinna cells; 1.25% PFHxS", "value": "8.29 ± 0.74", "unit": "%"}, {"measurement": "Skin CD45+ number", "setting": "ear pinna cells; 1.25% PFHxS", "value": "8.39 ± 0.66 x 10^4"}, {"measurement": "Skin Cellularity", "setting": "ear pinna cells; 1.25% PFHxS", "value": "9.56 ± 0.21 x 10^5"}, {"measurement": "Skin Eosinophils frequency", "setting": "ear pinna cells; 1.25% PFHxS", "value": "1.21 ± 0.20", "unit": "%"}, {"measurement": "Skin Eosinophils number", "setting": "ear pinna cells; 1.25% PFHxS", "value": "1.00 ± 0.24 x 10^3"}, {"measurement": "Skin NK frequency", "setting": "ear pinna cells; 1.25% PFHxS", "value": "0.97 ± 0.11", "unit": "%"}, {"measurement": "Skin NK number", "setting": "ear pinna cells; 1.25% PFHxS", "value": "8.53 ± 1.49 x 10^2"}, {"measurement": "Skin Neutrophils frequency", "setting": "ear pinna cells; 1.25% PFHxS", "value": "0.23 ± 0.03", "unit": "%"}, {"measurement": "Skin Neutrophils number", "setting": "ear pinna cells; 1.25% PFHxS", "value": "1.79 ± 0.31 x 10^2"}, {"measurement": "Skin CD4+ frequency", "setting": "ear pinna cells; 2.5% PFHxS", "value": "3.34 ± 0.18", "unit": "%"}, {"measurement": "Skin CD4+ number", "setting": "ear pinna cells; 2.5% PFHxS", "value": "2.10 ± 0.25 x 10^3"}, {"measurement": "Skin CD8+ frequency", "setting": "ear pinna cells; 2.5% PFHxS", "value": "0.41 ± 0.07", "unit": "%"}, {"measurement": "Skin CD8+ number", "setting": "ear pinna cells; 2.5% PFHxS", "value": "2.52 ± 0.48 x 10^2"}, {"measurement": "Skin CD11b + DCs frequency", "setting": "ear pinna cells; 2.5% PFHxS", "value": "0.73 ± 0.08", "unit": "%"}, {"measurement": "Skin CD11b + DCs number", "setting": "ear pinna cells; 2.5% PFHxS", "value": "4.45 ± 0.48 x 10^2"}, {"measurement": "Skin CD11b- DCs frequency", "setting": "ear pinna cells; 2.5% PFHxS", "value": "1.23 ± 0.12", "unit": "%"}, {"measurement": "Skin CD11b- DCs number", "setting": "ear pinna cells; 2.5% PFHxS", "value": "7.66 ± 1.11 x 10^2"}, {"measurement": "Skin CD45+ frequency", "setting": "ear pinna cells; 2.5% PFHxS", "value": "8.20 ± 0.74", "unit": "%"}, {"measurement": "Skin CD45+ number", "setting": "ear pinna cells; 2.5% PFHxS", "value": "6.35 ± 0.84 x 10^4"}, {"measurement": "Skin Cellularity", "setting": "ear pinna cells; 2.5% PFHxS", "value": "7.67 ± 0.62 x 10^5"}, {"measurement": "Skin Eosinophils frequency", "setting": "ear pinna cells; 2.5% PFHxS", "value": "1.75 ± 0.12", "unit": "%"}, {"measurement": "Skin Eosinophils number", "setting": "ear pinna cells; 2.5% PFHxS", "value": "1.10 ± 0.15 x 10^3"}, {"measurement": "Skin NK frequency", "setting": "ear pinna cells; 2.5% PFHxS", "value": "0.78 ± 0.07", "unit": "%"}, {"measurement": "Skin NK number", "setting": "ear pinna cells; 2.5% PFHxS", "value": "4.86 ± 0.61 x 10^2"}, {"measurement": "Skin Neutrophils frequency", "setting": "ear pinna cells; 2.5% PFHxS", "value": "0.30 ± 0.05", "unit": "%"}, {"measurement": "Skin Neutrophils number", "setting": "ear pinna cells; 2.5% PFHxS", "value": "1.84 ± 0.33 x 10^2"}, {"measurement": "Skin macrophage number", "setting": "ear pinna cells; 5% PFHxS", "value": "increase"}, {"measurement": "Skin CD4+ frequency", "setting": "ear pinna cells; 5% PFHxS", "value": "4.51 ± 0.21", "unit": "%"}, {"measurement": "Skin CD4+ number", "setting": "ear pinna cells; 5% PFHxS", "value": "5.82 ± 0.41 x 10^3"}, {"measurement": "Skin CD8+ frequency", "setting": "ear pinna cells; 5% PFHxS", "value": "0.73 ± 0.09", "unit": "%"}, {"measurement": "Skin CD8+ number", "setting": "ear pinna cells; 5% PFHxS", "value": "9.37 ± 1.32 x 10^2"}, {"measurement": "Skin CD11b + DCs frequency", "setting": "ear pinna cells; 5% PFHxS", "value": "1.18 ± 0.05", "unit": "%"}, {"measurement": "Skin CD11b + DCs number", "setting": "ear pinna cells; 5% PFHxS", "value": "15.10 ± 0.45 x 10^2"}, {"measurement": "Skin CD11b- DCs frequency", "setting": "ear pinna cells; 5% PFHxS", "value": "1.25 ± 0.08", "unit": "%"}, {"measurement": "Skin CD11b- DCs number", "setting": "ear pinna cells; 5% PFHxS", "value": "16.10 ± 1.39 x 10^2"}, {"measurement": "Skin CD45+ frequency", "setting": "ear pinna cells; 5% PFHxS", "value": "13.48 ± 0.52", "unit": "%"}, {"measurement": "Skin Cellularity", "setting": "ear pinna cells; 5% PFHxS", "value": "9.56 ± 0.31 x 10^5"}, {"measurement": "Skin Eosinophils frequency", "setting": "ear pinna cells; 5% PFHxS", "value": "2.68 ± 0.31", "unit": "%"}, {"measurement": "Skin Eosinophils number", "setting": "ear pinna cells; 5% PFHxS", "value": "3.49 ± 0.52 x 10^3"}, {"measurement": "Skin NK frequency", "setting": "ear pinna cells; 5% PFHxS", "value": "0.68 ± 0.04", "unit": "%"}, {"measurement": "Skin NK number", "setting": "ear pinna cells; 5% PFHxS", "value": "8.76 ± 0.68 x 10^2"}, {"measurement": "Skin Neutrophils frequency", "setting": "ear pinna cells; 5% PFHxS", "value": "1.14 ± 0.37", "unit": "%"}, {"measurement": "Skin Neutrophils number", "setting": "ear pinna cells; 5% PFHxS", "value": "14.10 ± 4.21 x 10^2"}, {"measurement": "NK cell function", "setting": "NK cell function", "value": "No significant decreases"}]}]}
